Key:
[1] = Drug degradation in 0.5M phosphate citric acid buffer at 0.5 mM at pH 7.4 at 37 degC by HPLC-UV analysis; format: physicochemical; settings: pH 7.4, 500 µM
How it was run: (§1)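 Aliquots over time quenched to pH 1.5 with HCl, quantified by HPLC against standard curves (peak area ratio to DMPA). k from slope of ln(C/Co) versus time, pseudo-first-order; half-life derived.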

[2] = Half life of the compound in 0.5M phosphate citric acid buffer at 0.5 mM at pH 7.4 at 37 degC by HPLC-UV analysis; format: ADME; how it was run: as §1
[3] = Stability of compound in 0.5M phosphate citric acid buffer assessed as autoxidative conversion at 0.1 mM at pH 7.4 at 37 degC for 90 mins by HPLC-UV analysis; format: physicochemical; settings: pH 7.4, 1.5 h, 100 µM
How it was run: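 Incubated 90 min at 37 °C. Dibenzocyclooctadiene formation monitored by HPLC, with products examined by MS and NMR. NDGA served as positive control.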

[4] = Stability of compound assessed as level of starting material at 37 degC for 6 hrs in presence of 20 fold excess of glutathione; format: physicochemical; settings: read-out: Stability
How it was run: (§2)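 Substrate and DMPA internal standard, 0.5 mM each, incubated in phosphate–citrate buffer (0.5 M, pH 7.4) at 37 °C for 6 h with or without 20-fold excess glutathione. Samples acidified to pH 1.5 and analysed directly by HPLC and ESI-MS. Relative percentage of starting material, cyclised product and adduct reported.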

[5] = Stability of compound assessed as level of starting material at 37 degC for 6 hrs in absence of glutathione; format: physicochemical; settings: read-out: Stability; how it was run: as §2
[6] = Stability of compound assessed as formation of 5,6,7,8-Tetrahydro-dibenzo[a,c]cyclooctene-2,3,10,11-tetraol in phosphate citric acid buffer at pH 7.4 at 37 degC by HPLC-UV analysis; format: physicochemical
How it was run: (§3)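 Formation rate of the dibenzocyclooctadiene inferred from loss of the parent substrate (0.5 mM, DMPA internal standard) in phosphate–citric acid buffer (0.5 M, pH 7.4) at 37 °C. Aliquots acidified to pH 1.5 with HCl and analysed by HPLC; first-order k from ln(C/Co) versus time, relative rate versus NDGA.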

[7] = Stability of compound assessed as formation of 5,6,7,8-Tetrahydro-dibenzo[a,c]cyclooctene-2,3,10,11-tetraol in phosphate citric acid buffer at pH 7.4 at 37 degC by HPLC-UV analysis relative to NDGA; format: physicochemical; how it was run: as §3
[8] = Drug degradation in phosphate citric acid buffer at pH 7.4 at 37 degC at 0.5 mM by HPLC-UV analysis; format: physicochemical; settings: pH 7.4, 500 µM; how it was run: as §1
[9] = Stability of compound in 0.5M phosphate citric acid buffer assessed as drug degradation at 0.5 mM at pH 7.4 at 37 degC for 48 hrs by HPLC-UV analysis; format: physicochemical; settings: read-out: Drug degradation; how it was run: as §1
[10] = Drug degradation in phosphate citric acid buffer at pH 7.4 at 37 degC by HPLC-UV analysis relative to cNDGA; format: physicochemical
How it was run: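 Cyclised dibenzocyclooctadiene derivative (0.5 mM) with DMPA internal standard incubated in phosphate–citric acid buffer (0.5 M, pH 7.4) at 37 °C; aliquots acidified to pH 1.5 and parent loss followed by HPLC. First-order rate constant from ln(C/Co) versus time, expressed relative to cNDGA.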

[11] = Stability of compound assessed as formation of cNDGA in phosphate citric acid buffer at pH 7.4 at 37 degC by HPLC-UV analysis; format: physicochemical; how it was run: as §3
[12] = Dissociation constant, pKa of compound; format: physicochemical

SMILES | K [1] [×10⁻⁵ /s] | half-life at 500 µM [2] [h] | Drug metabolism [3] | further results
Oc1ccc(CCCCc2ccc(O)c(O)c2)cc1O | 13.1 | 1.47 | metabolite_detected | remaining at 6 h [4]: 95.5%; remaining at 6 h [5]: 8.52%; K [6]: 8.7 ×10⁻⁵ /s; Ratio [7]: 3.1
CC1Cc2cc(O)c(O)cc2-c2cc(O)c(O)cc2CC1C (centres undefined) | – | – | – | K [8]: 0.47 ×10⁻⁵ /s
CC(Cc1cccc(O)c1)C(C)Cc1cccc(O)c1 (centres undefined) | – | – | metabolite_detected | degraded at 48 h, 500 µM [9]: < 5%
COc1cc(CC(C)C(C)Cc2ccc(O)c(OC)c2)ccc1O (centres undefined) [DIHYDROGUAIARETIC ACID] | 2.87 | 6.7 | metabolite_detected | –
COc1ccc(CC(C)C(C)Cc2ccc(O)c(O)c2)cc1OC (centres undefined) | 4.16 | 4.62 | metabolite_detected | –
Oc1cc2c(cc1O)-c1cc(O)c(O)cc1CCCC2 | – | – | – | K [8]: 1.75 ×10⁻⁵ /s; Ratio [10]: 3.7
CC(Cc1ccccc1)C(C)Cc1ccc(O)c(O)c1 (centres undefined) | 4.56 | 4.22 | metabolite_detected | –
CC(Cc1ccc(O)c(O)c1)C(C)Cc1ccc(O)c(O)c1 (centres undefined) [NORDIHYDROGUAIARETIC ACID] | 4.88 | 3.94 | metabolite_detected | remaining at 6 h [4]: 87.1%; remaining at 6 h [5]: 66.9%; K [11]: 2.78 ×10⁻⁵ /s; pKa [12]: 9.3

The next lines start with results.

K [1] [×10⁻⁵ /s] | half-life at 500 µM [2] [h] | SMILES | Drug metabolism [3] | further results
3.5 | 5.49 | COc1cc(CC(C)C(C)Cc2ccccc2)ccc1O (centres undefined) | metabolite_detected | –
4.11 | 4.68 | COc1ccc(CC(C)C(C)Cc2ccc(OC)c(O)c2)cc1O (centres undefined) | metabolite_detected | –

Reference: ChEMBL document CHEMBL3627654, “Ring substitution influences oxidative cyclisation and reactive metabolite formation of nordihydroguaiaretic acid analogues” (Bioorg Med Chem, 2015)
